High-throughput results as filed in PubChem BioAssay.
This excerpt belongs to a sample that is enriched for hits.
PGC1a Ac signal = raises PGC1a acetylation signal in U2OS cells | activation, % at 15.6 µM | hit rate 0.21% among 350,000 | U2OS PGC1a acetylation AlphaScreen, overnight | AID 651723;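 active = every replicate reaching activation of at least 50%, whatever the mean replicate activation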;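 also: hits raise the AlphaScreen acetylation signal above neutral controls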
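Incubation: overnight compound treatment, 37 °C. System: U2OS cells transduced with flag-tagged PGC1a and GCN5 acetyltransferase. Detection: AlphaScreen lysate read. Compound: single-point compound dosing.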
Active calls of the source: *.

SMILES	PGC1a Ac signal
COc1ccc(CCN2C(=O)c3[nH]nc(-c4ccccc4O)c3C2c2ccccc2)cc1OC (stereo not given)	53*
S=c1[nH]nc(-c2cc(-c3ccccc3)n[nH]2)n1/N=C/C(Br)=C/c1ccccc1	241*
CO[C@H]1CN(C)C(=O)c2cc(NS(C)(=O)=O)ccc2OC[C@@H](C)N(C(=O)CC2CC2)C[C@H]1C	-46
CC(=O)Nc1ccc(Sc2ccc([N+](=O)[O-])o2)cc1	438*
O=C(N/N=C/C(Br)=C\c1ccccc1)c1n[nH]c2c1CCC2	91*
CC(C)C#Cc1ccc([C@@H]2[C@H](CO)N3C(=O)CN(C(=O)NC4CCCC4)C[C@@H]23)cc1	-107
Cc1ccccc1CS(=O)(=O)c1nnc([C@H](Cc2ccccc2)NC(=O)OC(C)(C)C)o1	-55
O=C(COc1cccnc1[N+](=O)[O-])NCCc1ccc(Cl)cc1	-49
O=C(/C=C/c1ccccc1)CC(O)(c1ccccc1)C(F)(F)F (stereo not given)	-42
CC(=O)c1c(COC(=O)c2ccccc2)nc2ccccc2[n+]1[O-]	-55
CCN1CCN(Cc2ccc(NC(=O)c3cc(NC(=O)c4cncc(-c5ccc(C#N)cc5)c4)cc(OC)c3)cc2C(F)(F)F)CC1	-86
CCN1CCN(Cc2ccc(NC(=O)c3ccc(C)c(NC(=O)c4c[nH]c5cc(C(F)(F)F)ccc5c4=O)c3)cc2C(F)(F)F)CC1	-78
Cc1c(C(=O)N2CCN(c3ccccn3)CC2)sc2ncnc(N3CCN(c4ccccc4)CC3)c12	-40
O=C(NC(Nc1cc(C(F)(F)F)ccc1Cl)C(=O)c1ccccc1)c1ccccc1 (stereo not given)	100*
CCOC(=O)C1=C(CS(=O)(=O)c2ccccc2)NC(=O)NC1c1ccc(O)c(OC)c1 (stereo not given)	-52
O=C(Cn1c2ccccc2c(=O)c2ccccc21)N/N=C/c1cc([N+](=O)[O-])ccc1N1CCCCCC1	53*
C[C@@H]1CCCCO[C@@H](CN(C)C)[C@@H](C)CN([C@H](C)CO)C(=O)c2cc(NS(=O)(=O)c3ccc(Cl)cc3)ccc2O1	-45
COCCCNC1CS(=O)(=O)CC1O (stereo not given)	-45
C#CC(=O)N(c1ccc(OC)cc1OC)C(C(=O)NC1CCCC1)c1cccs1 (stereo not given)	-95
O=C(CN1CCC(n2nnc3cc(F)ccc32)CC1)Nc1ccc2c(c1)CCC2	103*
Nc1cc2ccncc2c2ccccc12	-42
COc1ccc(-c2nc3ccccc3c(=O)o2)cc1OC	-49
CCOC(=O)c1cn(-c2ccccc2)nc1-c1cccnc1	77*
Nc1nnc(SCC(=O)NC2CCCCC2)n1-c1ccccc1	62*
CCc1ccc(N/C(SCc2ccccc2C)=C(/C#N)C(=O)NCc2ccco2)cc1	84*
SMILES	PGC1a Ac signal
CCc1nc2c(OCc3ccc(S(C)(=O)=O)cc3)cccn2c1N(C)C(=O)c1ccccc1F	-45
CO[C@H]1CN(C)C(=O)c2ccc(NS(=O)(=O)c3ccccc3)cc2OC[C@@H](C)N(C(=O)NC(C)C)C[C@@H]1C	-52
C/C(=C\C(=O)N1CCc2ccccc21)C(=O)O	60*
C[C@@H]1CN([C@H](C)CO)C(=O)c2cc(C#CC(C)(C)O)cnc2O[C@H]1CN(C)C(=O)c1ccccc1F	-50
CCOc1ccc(C(C)=O)cc1CSC(=N)N	-40
O=C(CN1CCC(N2CCCCC2)CC1)N1CCCc2ccccc21	82*
Cn1nnnc1SC1CC(=O)N(c2ccccc2)C1=O (stereo not given)	-44
CCCC(=O)Nc1ccc(C(=O)N/N=C/c2cccnc2)cc1	69*
COc1ccccc1C(=O)N1C(CC(=O)Nc2cc(Cl)ccc2C)C(=O)NC2CCCCC21 (stereo not given)	-44
CO[C@H]1CN(C)C(=O)c2ccc(NS(=O)(=O)c3ccccc3)cc2OC[C@H](C)N(C(=O)NC(C)C)C[C@@H]1C	-59
CCCCn1c(=NC(=O)c2cccnc2)c(C(=O)OCC)cc2c(=O)n3ccccc3nc21	115*
CCOc1c(Br)cc(/C=C2/SC(=O)N(CC(=O)N3CCCC3)C2=O)cc1OC	96*
CS(=O)(=O)N(CC(=O)N1CCN(c2ccccc2)CC1)c1cccc(Br)c1	-43
COC(=O)c1ccc2c(c1)C(C)(C)C(/C=C/c1ccc(O)cc1)=[N+]2C	59*
CSCC(=O)N1CCCC(CO)(Cc2ccccc2C)C1 (stereo not given)	-109
COC(=O)[C@]1(Cc2ccccc2)N=C(c2ccc(OCCCO)cc2)O[C@@H]1c1ccccc1CN=[N+]=[N-]	101*
CC(c1n[nH]c(=S)n1Cc1ccccc1)N(C)C (stereo not given)	-50
Cn1c(Cl)cnc1C1CC(=O)c2cc(Cl)ccc2O1 (stereo not given)	71*
COc1ccc(OC)c(/C=N/NC(=O)c2[nH]ncc2Br)c1	-44
Oc1ccc(-c2nc(-c3ccc(O)c(O)c3)cs2)cc1	-46
CCCOc1ccc2ccccc2c1/C=C1\SC(=O)NC1=O	-76
Cc1cccc(CCN(CC(=O)NC(C)(C)C)C(=O)c2csnn2)c1	-47
CC(C)(C)c1ccc(CCC2OCC(C[N+]3(C)CCOCC3)O2)cc1 (stereo not given)	-73
O=C(CC(C(=O)O)c1c[nH]c2ccccc12)c1ccccc1 (stereo not given)	-81
COC(=O)C1=NN(C(=O)c2ccccc2)C(O)(c2ccc([N+](=O)[O-])cc2)C1 (stereo not given)	115*
SMILES	PGC1a Ac signal
Cc1ccc(S(=O)(=O)C(NC(=O)c2ccccc2)=C(Cl)Cl)cc1	60*
CCNC(=S)NNC(=O)c1csc2ccccc12	-59
CCn1c(CNc2ccc(C)cc2)nnc1SCC(N)=O	76*
CC(C)CC#Cc1ccc([C@H]2[C@H](CO)N3C(=O)CN(C(=O)Nc4cc(F)ccc4F)C[C@@H]23)cc1	-57
O=[N+]([O-])c1ccc(S(=O)(=O)c2cccc(C(F)(F)F)c2)nc1	172*
O=S(=O)(/C(=C\c1ccc(C(F)(F)F)cc1)c1nc2ccccc2[nH]1)c1ccccc1	-60
COc1cccc(C(=O)/C=C/c2ccc(OCC#N)c(OC)c2)c1	183*
O=C(O)c1ccccc1C(=O)N1CCN(C(=O)c2ccccc2Cl)CC1	-50
CCN1CCN(c2nnc(-c3ccccc3)c3ccccc23)CC1	-46
COc1ccc(S(=O)(=O)N2CC[C@@H]3[C@H](CO)Nc4ccc(-c5ccccc5F)cc4[C@@H]32)cc1	51*
Cc1noc(C)c1S(=O)(=O)Nc1cccc2c1O[C@@H](CN(C)Cc1ccncc1)[C@@H](C)CN([C@@H](C)CO)C2=O	-51
COC(=O)[C@@]1(Cc2ccccc2CN=[N+]=[N-])N=C(c2ccc(OCCCO)cc2)O[C@H]1c1ccccc1	66*
CCN(CC)c1ccc(NC2=C(Cl)C(=O)c3ccccc3C2=O)cc1	-68
C[C@@H]1CN([C@@H](C)CO)C(=O)CCCn2cc(nn2)CO[C@H]1CN(C)Cc1ccncc1	-51
COC(=O)c1nn(-c2ccccc2)ccc1=O	-44
CCCOc1cccc(C(=O)Nc2cc(NC(=O)c3ccco3)ccc2OC)c1	61*
CCOC(=O)C1CN(S(=O)(=O)c2ccccc2)c2cc(S(=O)(=O)CC)ccc2O1 (stereo not given)	-50
